Measurements as given in ChEMBL document CHEMBL4007421, “Discovery and Preclinical Characterization of 3-((4-(4-Chlorophenyl)-7-fluoroquinoline-3-yl)sulfonyl)benzonitrile, a Novel Non-acetylenic Metabotropic Glutamate Receptor 5 (mGluR5) Negative Allosteric Modulator for Psychiatric Indications” (J Med Chem, 2017).
Converted amounts (≈) assume the structure as drawn. The source made the active and inactive calls. No cut-off for these calls is given here.

What was measured:
Liver = assay: Intrinsic clearance in rat liver microsomes at 2.5 uM assessed per gram of liver; type: ADME, microsome
[1] = target: T1, Metabotropic glutamate receptor 5 (Homo sapiens, UniProt P41594); assay: Negative allosteric modulation of human mGluR5a expressed in CHO cells assessed as reduction in DHPG-induced cytosolic Ca2+ influx after 10 to 20 mins by fluo-4/AM-dye based fluorometric analysis; type: functional, cell-based
T1 sequence (P41594 whole entry): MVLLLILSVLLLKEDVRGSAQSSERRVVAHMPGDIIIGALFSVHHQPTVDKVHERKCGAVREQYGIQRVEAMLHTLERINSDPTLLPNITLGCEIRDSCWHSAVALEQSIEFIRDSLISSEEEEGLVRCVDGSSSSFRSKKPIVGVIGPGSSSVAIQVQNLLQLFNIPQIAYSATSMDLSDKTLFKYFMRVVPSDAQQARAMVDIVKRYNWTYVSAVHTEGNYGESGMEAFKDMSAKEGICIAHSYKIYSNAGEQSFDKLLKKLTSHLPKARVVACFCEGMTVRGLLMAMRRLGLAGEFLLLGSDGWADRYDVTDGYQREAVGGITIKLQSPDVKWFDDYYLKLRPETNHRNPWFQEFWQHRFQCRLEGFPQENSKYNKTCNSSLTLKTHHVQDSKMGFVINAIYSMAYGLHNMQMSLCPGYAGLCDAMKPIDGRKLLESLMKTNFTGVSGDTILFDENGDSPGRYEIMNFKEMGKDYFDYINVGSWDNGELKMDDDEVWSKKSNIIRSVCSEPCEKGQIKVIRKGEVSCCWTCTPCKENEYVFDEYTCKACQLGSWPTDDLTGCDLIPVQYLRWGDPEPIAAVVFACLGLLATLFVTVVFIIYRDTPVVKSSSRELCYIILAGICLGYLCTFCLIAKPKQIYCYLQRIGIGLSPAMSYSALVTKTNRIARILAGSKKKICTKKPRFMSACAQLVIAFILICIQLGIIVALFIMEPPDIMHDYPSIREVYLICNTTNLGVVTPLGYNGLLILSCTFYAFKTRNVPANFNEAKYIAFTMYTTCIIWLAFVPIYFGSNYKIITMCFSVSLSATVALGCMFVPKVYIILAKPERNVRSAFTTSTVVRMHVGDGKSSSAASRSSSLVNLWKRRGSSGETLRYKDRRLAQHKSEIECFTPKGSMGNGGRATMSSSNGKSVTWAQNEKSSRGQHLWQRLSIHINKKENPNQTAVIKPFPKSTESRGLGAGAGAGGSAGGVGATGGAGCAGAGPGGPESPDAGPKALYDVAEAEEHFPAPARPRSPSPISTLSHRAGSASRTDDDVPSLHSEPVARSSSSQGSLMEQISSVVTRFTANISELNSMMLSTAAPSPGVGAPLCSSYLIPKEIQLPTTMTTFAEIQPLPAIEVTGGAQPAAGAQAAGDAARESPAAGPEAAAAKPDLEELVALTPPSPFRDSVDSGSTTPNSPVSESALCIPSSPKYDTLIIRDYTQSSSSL

Rattus norvegicus [2] = assay: Anxiolytic activity in ip dosed Wistar rat assessed as increase in water drinking time during punished period administered as suspension by Vogel punished drinking conflict test; type: functional; settings: read-out: MED
Outline: (§1)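 Vogel punished-drinking test in rats, single i.p. or p.o. dose as suspension in 5% Tween 80; plasma sampled ~45 min after i.p. or ~75 min after p.o. dosing.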

[3] = Plasma concentration in ip dosed Wistar rat at anxiolytic MED administered as suspension after 45 mins during Vogel punished drinking conflict test; type: ADME, organism-based
Outline: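 Vehicle was a suspension containing 5% Tween 80, given i.p. at the Vogel minimum effective dose. Plasma was sampled about 45 min after dosing, right after the Vogel punished drinking test.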

Rattus norvegicus [4] = assay: Anxiolytic activity in po dosed Wistar rat assessed as increase in water drinking time during punished period administered as suspension by Vogel punished drinking conflict test; type: functional; settings: read-out: MED; outline: as §1
Rattus norvegicus [5] = assay: Therapeutic index, ratio of MED for effect on spatial learning performance in po dosed Wistar rat by Morris water maze test to MED for anxiolytic activity in Wistar rat by Vogel punished drinking conflict test
Outline: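 Index is the Morris water maze minimum effective dose (oral, given 1 h before the first daily trial, 4 days of 3 trials) divided by the Vogel punished drinking minimum effective dose.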

[6] = Aqueous solubility of the compound at pH 7.4; type: physicochemical
[7] = target: Metabotropic glutamate receptor 5 (Rattus norvegicus, UniProt P31424); assay: Negative allosteric modulation of mGluR5 in E17 Sprague-Dawley rat primary neuronal cultures assessed as reduction of DHPG-induced cytosolic Ca2+ influx after 10 to 20 mins by fluo-4/AM-dye based fluorometric analysis; type: functional
Metabotropic glutamate receptor 5 (Rattus norvegicus, UniProt P31424), sequence (P31424 whole entry): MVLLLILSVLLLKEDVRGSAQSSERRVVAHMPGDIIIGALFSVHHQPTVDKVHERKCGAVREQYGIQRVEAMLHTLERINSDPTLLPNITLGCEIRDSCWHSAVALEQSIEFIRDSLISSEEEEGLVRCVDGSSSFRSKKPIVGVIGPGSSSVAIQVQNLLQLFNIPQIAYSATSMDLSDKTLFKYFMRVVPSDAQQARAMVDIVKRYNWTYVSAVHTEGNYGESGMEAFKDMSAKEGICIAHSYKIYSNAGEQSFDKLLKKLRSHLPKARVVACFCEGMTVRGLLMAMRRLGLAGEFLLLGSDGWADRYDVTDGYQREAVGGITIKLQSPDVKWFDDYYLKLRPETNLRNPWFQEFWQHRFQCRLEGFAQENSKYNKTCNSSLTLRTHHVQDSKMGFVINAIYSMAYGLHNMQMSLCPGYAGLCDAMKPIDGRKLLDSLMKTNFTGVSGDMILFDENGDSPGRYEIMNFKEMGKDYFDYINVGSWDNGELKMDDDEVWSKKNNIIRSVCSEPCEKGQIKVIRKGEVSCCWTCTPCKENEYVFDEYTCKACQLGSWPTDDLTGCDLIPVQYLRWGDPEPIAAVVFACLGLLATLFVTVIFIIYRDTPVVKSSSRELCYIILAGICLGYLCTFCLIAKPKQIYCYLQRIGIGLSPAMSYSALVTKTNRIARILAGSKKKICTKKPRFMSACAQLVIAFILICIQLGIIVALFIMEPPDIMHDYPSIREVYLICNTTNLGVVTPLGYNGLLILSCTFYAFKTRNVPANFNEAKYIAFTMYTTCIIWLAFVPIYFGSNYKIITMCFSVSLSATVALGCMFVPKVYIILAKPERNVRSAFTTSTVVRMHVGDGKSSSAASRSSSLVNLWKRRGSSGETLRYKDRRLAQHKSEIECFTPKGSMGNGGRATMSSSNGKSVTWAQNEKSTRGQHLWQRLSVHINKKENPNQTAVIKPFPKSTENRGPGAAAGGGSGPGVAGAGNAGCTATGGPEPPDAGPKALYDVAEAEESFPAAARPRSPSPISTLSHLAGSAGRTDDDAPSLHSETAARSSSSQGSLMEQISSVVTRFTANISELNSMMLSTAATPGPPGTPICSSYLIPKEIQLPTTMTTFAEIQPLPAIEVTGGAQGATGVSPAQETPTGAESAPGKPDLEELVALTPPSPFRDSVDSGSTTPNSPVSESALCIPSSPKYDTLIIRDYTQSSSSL

[8] = Plasma protein binding in rat; type: ADME, cell-free; settings: read-out: PPB (converted)
[9] = Plasma protein binding in dog; type: ADME, cell-free, Canis lupus familiaris; settings: read-out: PPB (converted)
[10] = Plasma protein binding in human; type: ADME, cell-free; settings: read-out: PPB (converted)
Cytochrome P450 2D6 = Cytochrome P450 2D6 (Homo sapiens, UniProt P10635); assay: Inhibition of CYP2D6 in human liver microsomes; type: ADME
Cytochrome P450 2D6, sequence (P10635 whole entry): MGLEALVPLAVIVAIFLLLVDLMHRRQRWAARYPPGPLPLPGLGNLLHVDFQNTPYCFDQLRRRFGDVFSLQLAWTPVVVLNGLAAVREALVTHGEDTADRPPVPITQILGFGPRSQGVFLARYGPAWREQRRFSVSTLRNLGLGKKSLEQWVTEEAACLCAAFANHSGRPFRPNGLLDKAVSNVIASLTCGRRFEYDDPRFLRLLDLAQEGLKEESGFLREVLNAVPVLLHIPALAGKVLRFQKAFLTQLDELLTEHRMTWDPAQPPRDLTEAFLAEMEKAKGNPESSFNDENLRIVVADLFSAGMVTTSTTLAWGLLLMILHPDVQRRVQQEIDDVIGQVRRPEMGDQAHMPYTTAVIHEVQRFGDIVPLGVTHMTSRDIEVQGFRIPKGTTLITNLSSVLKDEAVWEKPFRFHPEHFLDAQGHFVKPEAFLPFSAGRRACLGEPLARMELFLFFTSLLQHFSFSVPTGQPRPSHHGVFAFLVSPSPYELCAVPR

[11] = Clearance in female Crl:CD(SD) rat at 0.5 mg/kg, iv; type: ADME, organism-based; settings: in vivo
[12] = Volume of distribution in male Crl:CD(SD) rat at 0.5 mg/kg, iv; type: ADME, organism-based; settings: in vivo
Outline: (§2)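 Single-dose PK: i.v. and oral dosing in Crl:CD(SD) rats and beagle dogs, plus a pilot oral nasogastric study in Cynomolgus monkeys using a Type IV lipid formulation. Rat i.v. vehicle was 80% cosolvent. Monkeys were fasted from 2 h before until 2 h after dosing, n=3 per sex. Rats also received [14C]-labelled compound orally at 50 mg/kg, with total radioactivity followed. Parameters are means; monkey values are medians.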

[13] = Volume of distribution in female Crl:CD(SD) rat at 0.5 mg/kg, iv; type: ADME, organism-based; settings: in vivo; outline: as §2
[14] = Volume of distribution in male beagle dog at 0.5 mg/kg, iv administered as infusion; type: ADME, organism-based, Canis lupus familiaris; settings: in vivo; outline: as §2
[15] = Terminal elimination half life in female Crl:CD(SD) rat at 0.5 mg/kg, iv; type: ADME, organism-based; settings: in vivo, read-out: beta t1/2 (converted); outline: as §2
[16] = Terminal elimination half life in female beagle dog at 0.5 mg/kg, iv administered as infusion; type: ADME, organism-based, Canis lupus familiaris; settings: in vivo, read-out: beta t1/2 (converted); outline: as §2
[17] = Terminal elimination half life in fasted male beagle dog at 1 mg/kg, po; type: ADME, organism-based, Canis lupus familiaris; settings: in vivo, read-out: beta t1/2 (converted); outline: as §2
[18] = Terminal elimination half life in fasted female beagle dog at 1 mg/kg, po; type: ADME, organism-based, Canis lupus familiaris; settings: in vivo, read-out: beta t1/2 (converted); outline: as §2
[19] = Terminal elimination half life in fasted male cynomolgus monkey at 9 mg/kg, po administered as single dose; type: ADME, organism-based, Macaca fascicularis; settings: in vivo, read-out: beta t1/2 (converted); outline: as §2
[20] = Tmax in male beagle dog at 0.5 mg/kg, iv administered as infusion; type: ADME, organism-based, Canis lupus familiaris; settings: in vivo; outline: as §2
[21] = Tmax in female beagle dog at 0.5 mg/kg, iv administered as infusion; type: ADME, organism-based, Canis lupus familiaris; settings: in vivo; outline: as §2
[22] = Tmax in fasted male beagle dog at 1 mg/kg, po; type: ADME, organism-based, Canis lupus familiaris; settings: in vivo; outline: as §2
[23] = Tmax in fasted female beagle dog at 1 mg/kg, po; type: ADME, organism-based, Canis lupus familiaris; settings: in vivo; outline: as §2
[24] = Tmax in fasted male cynomolgus monkey at 9 mg/kg, po administered as single dose; type: ADME, organism-based, Macaca fascicularis; settings: in vivo; outline: as §2
[25] = Tmax in fasted female cynomolgus monkey at 9 mg/kg, po administered as single dose; type: ADME, organism-based, Macaca fascicularis; settings: in vivo; outline: as §2
[26] = Cmax in male Crl:CD(SD) rat at 4.5 mg/kg, po; type: ADME, organism-based; set-up: dose 4.5 mg/kg, route oral; settings: in vivo
[27] = Cmax in female Crl:CD(SD) rat at 4.5 mg/kg, po; type: ADME, organism-based; set-up: dose 4.5 mg/kg, route oral; settings: in vivo
[28] = Cmax in male beagle dog at 0.5 mg/kg, iv administered as infusion; type: ADME, organism-based, Canis lupus familiaris; set-up: dose 0.5 mg/kg, route intravenous; settings: in vivo
[29] = Cmax in fasted male beagle dog at 1 mg/kg, po; type: ADME, organism-based, Canis lupus familiaris; set-up: dose 1 mg/kg, route oral; settings: in vivo
[30] = Cmax in fasted female cynomolgus monkey at 9 mg/kg, po administered as single dose; type: ADME, organism-based, Macaca fascicularis; set-up: dose 9 mg/kg, route oral; settings: in vivo
[31] = AUC in male Crl:CD(SD) rat at 4.5 mg/kg, po; type: ADME, organism-based; settings: in vivo
[32] = AUC in female beagle dog at 0.5 mg/kg, iv administered as infusion; type: ADME, organism-based, Canis lupus familiaris; settings: in vivo
[33] = AUC in fasted male beagle dog at 1 mg/kg, po; type: ADME, organism-based, Canis lupus familiaris; settings: in vivo
[34] = AUC(0 to 8 hrs) in fasted female cynomolgus monkey at 9 mg/kg, po administered as single dose; type: ADME, organism-based, Macaca fascicularis; set-up: time < 6 hr, dose 9 mg/kg, route oral; settings: in vivo
[35] = target: Metabotropic glutamate receptor 1 (Rattus norvegicus) (UniProt P23385); assay: Negative allosteric modulation of mGluR1 in newborn Sprague-Dawley rat cerebelli assessed as reduction of DHPG-induced cytosolic Ca2+ influx after 10 to 20 mins by fluo-4/AM-dye based fluorometric analysis; type: functional
Metabotropic glutamate receptor 1 (Rattus norvegicus), sequence (P23385 19-1199 limits assumed): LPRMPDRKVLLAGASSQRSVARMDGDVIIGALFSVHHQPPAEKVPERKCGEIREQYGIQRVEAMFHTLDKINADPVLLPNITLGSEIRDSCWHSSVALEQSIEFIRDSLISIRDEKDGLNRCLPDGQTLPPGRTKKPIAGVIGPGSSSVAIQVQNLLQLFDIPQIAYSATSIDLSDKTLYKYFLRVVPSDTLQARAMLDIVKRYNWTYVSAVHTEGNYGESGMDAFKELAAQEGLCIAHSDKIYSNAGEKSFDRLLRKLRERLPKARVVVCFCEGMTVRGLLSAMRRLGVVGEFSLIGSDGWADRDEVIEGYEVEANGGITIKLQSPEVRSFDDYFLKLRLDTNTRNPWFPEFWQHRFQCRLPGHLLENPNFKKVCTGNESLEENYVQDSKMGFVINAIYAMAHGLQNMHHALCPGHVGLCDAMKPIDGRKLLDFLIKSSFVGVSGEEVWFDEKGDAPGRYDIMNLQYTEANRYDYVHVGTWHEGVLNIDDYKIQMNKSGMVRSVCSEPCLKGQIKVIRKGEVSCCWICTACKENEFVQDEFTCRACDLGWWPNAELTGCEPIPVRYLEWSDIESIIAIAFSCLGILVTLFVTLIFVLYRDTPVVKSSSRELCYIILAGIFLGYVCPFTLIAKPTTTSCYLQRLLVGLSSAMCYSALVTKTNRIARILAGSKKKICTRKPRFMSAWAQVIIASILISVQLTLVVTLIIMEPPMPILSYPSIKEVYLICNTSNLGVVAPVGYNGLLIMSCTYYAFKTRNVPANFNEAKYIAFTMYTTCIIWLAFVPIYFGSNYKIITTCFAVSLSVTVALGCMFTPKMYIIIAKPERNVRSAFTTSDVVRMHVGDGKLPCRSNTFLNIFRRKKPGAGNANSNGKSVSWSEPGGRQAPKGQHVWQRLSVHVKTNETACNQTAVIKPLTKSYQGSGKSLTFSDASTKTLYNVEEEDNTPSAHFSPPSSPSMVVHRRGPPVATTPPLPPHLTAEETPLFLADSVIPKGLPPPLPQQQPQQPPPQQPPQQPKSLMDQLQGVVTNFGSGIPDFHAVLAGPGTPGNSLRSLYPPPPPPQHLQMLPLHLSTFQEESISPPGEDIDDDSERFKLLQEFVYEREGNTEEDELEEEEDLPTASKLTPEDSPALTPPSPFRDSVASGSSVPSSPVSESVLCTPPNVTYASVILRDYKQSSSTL

Rattus norvegicus [36] = assay: Terminal elimination half life in female Crl:CD(SD) rat at 50 mg/kg, po using [14C]labeled compound; type: ADME, organism-based; settings: in vivo; outline: as §2
[37] = Plasma concentration in Wistar rat at 0.5 mg/kg, po after 75 mins; type: ADME, organism-based
Outline: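 Plasma levels taken right after the Vogel test (~75 min after oral dose) following single oral doses in lipid-based formulations; data pooled from four experiments; mean±SD.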

[38] = target: T1, Metabotropic glutamate receptor 5; assay: Displacement of [3H]M-MPEP from recombinant human mGluR5a expressed in human A18 cell membrane homogenate
[39] = target: T1, Metabotropic glutamate receptor 5; assay: Displacement of [3H]M-MPEP from mGluR5 in male human post mortem parietal cortical tissue after 30 mins by scintillation counting method
[40] = target: T1, Metabotropic glutamate receptor 5; assay: Displacement of [3H]M-MPEP from mGluR5 in female human post mortem parietal cortical tissue after 30 mins by scintillation counting method

CLint (Liver): 0.25 mL/min/g
IC50 [1]: 13 nM
concentration at 0.75 h [3]: 51.1 nM
solubility [6]: 10 µg/mL (≈ 23.6 µM)
IC50 [7]: 19 nM
fraction unbound [8]: 0.0027
fraction unbound [9]: 0.0025
fraction unbound [10]: 0.0039
IC50 (Cytochrome P450 2D6): > 10000 nM
clearance [11]: 14.3 mL/min/kg
Vd [12]: 12.4 L/kg
Vd [13]: 9.6 L/kg
Vd [14]: 8.6 L/kg
half-life [15]: 7.79 h
half-life [16]: 11.8 h
half-life [17]: 12.8 h
half-life [18]: 10.7 h
half-life [19]: 1.4 h
Tmax [20]: 0.5 h
Tmax [21]: 0.5 h
Tmax [22]: 0.75 h
Tmax [23]: 0.83 h
Tmax [24]: 1.7 h
Tmax [25]: 1.3 h
Cmax [26]: 369 nM
Cmax [27]: 650 nM
Cmax [28]: 1540 nM
Cmax [29]: 492 nM
Cmax [30]: 33 nM
AUC [31]: 2.19 µM·h
AUC [32]: 2.22 µM·h
AUC [33]: 1.86 µM·h
AUC(0-t) at 6 h [34]: 0.087 µM·h
Activity [35]: Active
beta t1/2 (Rattus norvegicus [36]): 8 h
concentration at 1.25 h [37]: 34.8 nM
Ki [38]: 4.9 nM
Ki [39]: 10.8 nM
Ki [40]: 12.1 nM
SMILES: N#Cc1cccc(S(=O)(=O)c2cnc3cc(F)ccc3c2-c2ccc(Cl)cc2)c1
minimal effective dose (Rattus norvegicus [2]): 3 mg/kg
minimal effective dose (Rattus norvegicus [4]): 0.5 mg/kg
TI (Rattus norvegicus [5]): >30
